For one data set, the target named is human MDR1 (Homo sapiens, UniProt P08183). Description: Bidirectional transport assay in L‐MDR1 cells. It is filed as in vitro ADME. The settings on record: 1 μM. The method, boiled down: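 Transport run in LLC-PK1 or MDCKII cells, parental or transfected (L-MDR1 human MDR1, L-Mdr1a rodent Mdr1a, M-BCRP human BCRP, M-Bcrp rodent Bcrp). Cells were grown on semipermeable inserts and assayed bidirectionally on day 3 or 4 after seeding. Donor medium held 1 μM test compound plus 10 μM Lucifer yellow to check monolayer integrity. Receiver medium lacked phenol red, with or without inhibitor: zosuquidar 1 μM for MDR1/Mdr1a, Ko143 1 μM for BCRP/Bcrp. Reference substrates served as activity controls.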

Data set [1] has as its system SMN protein. The data set can be described thus: SMN protein levels in tissues of C/C‐allele SMA mice. It is filed as in vivo. The settings on record: 10 mg/kg/day PO, 10 days, Study 12. The essentials:
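Adult C/C-allele SMA mice (FVB.129(B6) background) started dosing at ~7 weeks. Dosing was once-daily oral, as a suspension in 0.5% HPMC/0.1% Tween 80. Mice were killed by CO2 1 h after the last dose; tissues were unperfused, homogenized and diluted in RIPA. SMN was measured by HTRF in duplicate (averaged) against a recombinant human SMN standard curve, and total protein by BCA. Result: SMN/total protein per treated mouse ÷ vehicle-group mean.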

For data set [2] the following is noted: Phase 1 MOONFISH trial, patients with Type 2 and 3 SMA; ref NCT03032172; cited from earlier work.
For data set [3] the following is noted: monkeys; dosing in MOONFISH suspended because of it; ref not given; cited from earlier work.
The subject of data set [4] is SMN protein. The data set can be described thus: SMN protein levels in brain and muscle of SMNΔ7 mice. It is filed as in vivo. Conditions: 7 days of once daily dosing, Study 4.
Data set [5] deals with SMN protein. Conditions: SUNFISH Part 1 early interim data, dose‐dependent; cited from earlier work.
Data set [6] can be described thus: Tissue distribution in cynomolgus monkeys. Type of data set: in vivo, cynomolgus monkeys (Macaca fascicularis). The settings on record: for concentration at 7 days / Kp at 7 days / concentration at 6 weeks after the last dose: cynomolgus monkey, oral, 3 mg/kg/day.
Data set [7] is described as follows: Predicted CSF‐to‐unbound plasma partition coefficient from L‐Mdr1a efflux ratio. Further details: species or system rat. Conditions: based on the rodent ER and model from ref 25. The method, boiled down: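 pKp,uu derived as 1/[(1−γ)+γ·ER], with γ fixed at 0.753 and ER being the efflux ratio measured in L-Mdr1a cells.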
Another data set relates to SMNΔ7 mice. The settings on record: dosed once daily for 219 days, Study 5; cited from earlier work.
Data set [8] can be described thus: Plasma, brain and CSF drug levels in rats. Type of data set: in vivo. Conditions: Wistar, rat, brain / total plasma, po, 7.5 mg/kg/day.
The test system of a further data set is severe SMA mice. Conditions: cited from earlier work.
Where [9] appears, read: monkeys, Study 10, after 22 weeks' treatment‐free recovery period.
Where [10] appears, read: two cynomolgus monkeys, Study 9.

Read-outs that look alike come from different tables or passages of the source.

Chain of human MDR1 (P08183 whole entry): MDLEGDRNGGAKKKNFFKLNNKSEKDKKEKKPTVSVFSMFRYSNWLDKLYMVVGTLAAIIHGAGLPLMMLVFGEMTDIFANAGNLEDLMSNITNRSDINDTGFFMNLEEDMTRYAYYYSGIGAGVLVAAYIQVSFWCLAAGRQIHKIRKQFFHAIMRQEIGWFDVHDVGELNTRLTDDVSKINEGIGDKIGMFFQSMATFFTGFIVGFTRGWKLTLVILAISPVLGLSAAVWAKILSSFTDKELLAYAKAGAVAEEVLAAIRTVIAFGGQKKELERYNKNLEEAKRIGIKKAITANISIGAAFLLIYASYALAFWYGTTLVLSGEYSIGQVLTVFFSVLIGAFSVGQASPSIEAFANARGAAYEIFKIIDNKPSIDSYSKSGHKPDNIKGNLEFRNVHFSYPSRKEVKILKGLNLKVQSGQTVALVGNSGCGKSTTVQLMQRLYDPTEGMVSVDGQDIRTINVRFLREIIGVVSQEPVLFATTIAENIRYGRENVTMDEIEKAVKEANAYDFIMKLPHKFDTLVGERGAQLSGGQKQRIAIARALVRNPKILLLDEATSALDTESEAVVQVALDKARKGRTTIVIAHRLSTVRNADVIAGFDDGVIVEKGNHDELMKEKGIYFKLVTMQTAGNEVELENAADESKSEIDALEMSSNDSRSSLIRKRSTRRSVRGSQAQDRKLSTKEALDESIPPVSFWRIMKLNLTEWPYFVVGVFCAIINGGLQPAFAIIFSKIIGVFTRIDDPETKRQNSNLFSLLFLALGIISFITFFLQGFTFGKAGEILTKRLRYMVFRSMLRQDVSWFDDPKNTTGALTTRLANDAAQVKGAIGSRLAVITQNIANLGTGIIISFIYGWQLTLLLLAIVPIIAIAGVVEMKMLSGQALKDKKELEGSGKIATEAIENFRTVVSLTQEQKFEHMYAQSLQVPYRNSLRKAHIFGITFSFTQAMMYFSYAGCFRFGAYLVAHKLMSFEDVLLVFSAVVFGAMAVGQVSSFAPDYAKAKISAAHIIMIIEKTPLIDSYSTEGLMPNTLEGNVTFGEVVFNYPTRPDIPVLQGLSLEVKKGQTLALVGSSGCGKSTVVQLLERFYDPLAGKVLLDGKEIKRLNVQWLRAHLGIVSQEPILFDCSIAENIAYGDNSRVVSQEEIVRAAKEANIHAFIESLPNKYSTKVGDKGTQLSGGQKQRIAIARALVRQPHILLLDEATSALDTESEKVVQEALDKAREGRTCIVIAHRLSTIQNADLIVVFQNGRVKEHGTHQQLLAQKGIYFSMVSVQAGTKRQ

Turning to `CCc1nc(C)cn2nc(-c3cc(=O)n4cc(C5CCN(C)CC5)cc(C)c4n3)cc12` [RG7800, 2‐(4‐ethyl‐6‐methyl‐pyrazolo[1,5‐a]pyrazin‐2‐yl)‐9‐methyl‐7‐(1‐methyl‐4‐piperidyl)pyrido[1,2‐a]pyrimidin‐4‐one], the “substrate of human MDR1” value on human MDR1 is “not a substrate of human MDR1”. In the data set with SMN protein [1], the “SMN protein increase from baseline in heart” value is recorded as 31%, the “SMN protein increase from baseline in muscle” value is 23% and the “SMN protein increase in pancreas” value was “fourfold”. The serious adverse events result in data set [2] is listed as “no serious adverse events were reported”. Besides, in data set [3], the “findings in long‐term nonclinical safety studies” value is listed as “off‐target retinal findings”.
What is called Kp is the ratio of the level in a tissue or fluid to that in plasma or blood. Regarding `Cc1cn2nc(-c3cc(=O)n4cc(N5CCNC6(CC6)C5)ccc4n3)cc(C)c2n1` [risdiplam, 7‐(4,7‐diazaspiro[2.5]octan‐7‐yl)‐2‐(2,8‐dimethylimidazo[1,2‐b]pyridazin‐6‐yl)pyrido[1,2‐a]pyrimidin‐4‐one], the “increase in SMN protein levels in brain” value is 28% in the data set with SMN protein [4] (0.1 mg/kg/day) and 206% in the data set on SMN protein [4] (1 mg/kg/day). Moreover, the entries for the “increase in SMN protein levels in muscle” value with SMN protein [4] (0.1 mg/kg/day) and in the data set with SMN protein [4] (1 mg/kg/day) were 32% and 210%, respectively. The “average increase in functional SMN protein in the blood of patients with SMA” value with SMN protein [5] is recorded as “up to 2.5 fold”. Besides, the concentration at 7 days in [6] (CSF) was 53.5 ng/mL; in [6] (brain), 783 ng/g; in data set [6] (muscle) it was 668 ng/g; in data set [6] (plasma (unbound)) it was 119 ng/mL; in data set [6] (plasma), 794 ng/mL. Moreover, the Kp at 7 days in data set [6] (bone marrow / plasma) is approximately 5; in data set [6] (kidney / plasma), 10; in [6] (spleen / plasma), approximately 5. The concentration at 6 weeks after the last dose in data set [6] (duodenum) was less than 1 ng/g; in data set [6] (kidney) it was approximately 4 ng/g; in data set [6] (larynx), less than 1 ng/g; in data set [6] (liver) it was approximately 4 ng/g; in [6] (spleen), less than 1 ng/g. For the same compound, the “drug level in CSF” value in [6] (setting [9]) is on record as “below the limit of quantification (BLQ)”. Also, the “drug level in brain” value in data set [6] (setting [9]) is reported as “below the limit of quantification (BLQ)”. For the same compound, the “drug level in plasma” value in [6] (setting [9]) is “below the limit of quantification (BLQ)”. For the same compound, the “average cortex/brain stem concentrations ratio” value in [6] (monkeys, Study 10, n = 22) turned out to be 1.10. Further, the “difference of brain drug level from total plasma concentration” value in data set [6] (setting [10]) is recorded as “less than 30%”. In data set [6] (setting [10]), the “difference of heart drug level from total plasma concentration” value was “less than 30%”. The “difference of larynx drug level from total plasma concentration” value in [6] (setting [10]) is given as “less than 30%”. For the same compound, in data set [6] (setting [10]), the “difference of muscle drug level from total plasma concentration” value is given as “less than 30%”. In data set [7], the “predicted CSF‐to‐unbound plasma partition coefficient (pKp,uu)” value is given as 0.33. Also, the “survival of SMNΔ7 mice” value in the data set with SMNΔ7 mice is given as “prolonged survival”. The compound further gave a Kp at 90 days in data set [8] of 0.92.
Take nusinersen: the median lifespan in the data set on severe SMA mice (intracerebroventricular administration) was 16 days; with severe SMA mice (subcutaneous injections), 108 days.
